Experimental data as given in ChEMBL document CHEMBL3045605, “Synthesis and anticancer evaluation of novel 3,5-diaryl-thiazolo[4,5-d]pyrimidin-2-one derivatives” (2013).

Key:
Assay type in all cases: functional
[1] = tested on: Malme-3M; experiment: Anticancer activity against Homo sapiens (human) MALME-3M cells by SRB assay
In short: (§1)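 NCI 60-line panel, five tenfold dilutions from 10−4 to 10−8 M, growth read by sulforhodamine B staining against untreated controls. From the dose–response per line: GI50 (molar concentration giving half growth inhibition), TGI (molar concentration giving total growth inhibition, cytostatic) and LC50 (molar concentration killing 50% of initial cells, cytotoxic).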

[2] = tested on: Hs-578T; experiment: Anticancer activity against Homo sapiens (human) Hs 578T cells assessed as cell growth at 10 uM by SRB assay; details: read-out: Activity
In short: (§2)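 NCI 60-cell human tumour panel (nine cancer types) screened at one concentration, 10−5 M. Cell growth estimated by sulforhodamine B protein staining and reported as percent growth of treated cells relative to untreated controls.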

[3] = tested on: RXF 393; experiment: Anticancer activity against Homo sapiens (human) RXF393 cells assessed as cell growth at 10 uM by SRB assay; details: read-out: Activity
In short: (§3)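 Single-dose screen in the NCI 60-human-tumour-cell-line panel (nine cancer types) at 10−5 M. Cell growth was estimated by sulforhodamine B protein staining and reported as percent growth of treated cells relative to untreated controls.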

[4] = tested on: PC-3; experiment: Anticancer activity against Homo sapiens (human) PC3 cells assessed as cell growth at 10 uM by SRB assay; details: read-out: Activity; in short: as §3
[5] = tested on: KM12; experiment: Anticancer activity against Homo sapiens (human) KM12 cells assessed as cell growth at 10 uM by SRB assay; details: read-out: Activity; in short: as §2
[6] = tested on: OVCAR-8; experiment: Anticancer activity against Homo sapiens (human) OVCAR8 cells assessed as cell growth at 10 uM by SRB assay; details: read-out: Activity; in short: as §3
[7] = tested on: M14; experiment: Anticancer activity against Homo sapiens (human) M14 cells by SRB assay; in short: as §1
[8] = tested on: M14; experiment: Anticancer activity against Homo sapiens (human) M14 cells assessed as cell growth at 10 uM by SRB assay; details: read-out: Activity; in short: as §2
[9] = tested on: MOLT-4; experiment: Anticancer activity against Homo sapiens (human) MOLT4 cells assessed as cell growth at 10 uM by SRB assay; details: read-out: Activity; in short: as §3
[10] = tested on: HCT-116; experiment: Anticancer activity against Homo sapiens (human) HCT116 cells by SRB assay; in short: as §1
[11] = tested on: IGROV-1; experiment: Anticancer activity against Homo sapiens (human) IGROV1 cells by SRB assay; in short: as §1
[12] = tested on: 786-0; experiment: Anticancer activity against Homo sapiens (human) 786-0 cells assessed as cell growth at 10 uM by SRB assay; details: read-out: Activity; in short: as §2
[13] = tested on: LOX IMVI; experiment: Anticancer activity against Homo sapiens (human) LOXIMVI cells assessed as cell growth at 10 uM by SRB assay; details: read-out: Activity; in short: as §2
[14] = tested on: NCI-H522; experiment: Anticancer activity against Homo sapiens (human) NCI-H522 cells assessed as cell growth at 10 uM by SRB assay; details: read-out: Activity; in short: as §3
[15] = tested on: U-251; experiment: Anticancer activity against Homo sapiens (human) U251 cells by SRB assay
In short: (§4)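 NCI five-dose follow-up on the 60-line human tumour panel at tenfold dilutions from 10−4 to 10−8 M, with growth read by sulforhodamine B protein assay against untreated controls. For each cell line, GI50 (half growth inhibition), TGI (total growth inhibition) and LC50 (50% death of initial cells) are calculated as molar concentrations.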

[16] = tested on: MDA-MB-435; experiment: Anticancer activity against Homo sapiens (human) MDA-MB-435 cells by SRB assay
In short: (§5)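 Five-dose NCI 60-cell-line panel testing at tenfold dilutions from 10−4 to 10−8 M, with growth read by sulforhodamine B protein staining. For each cell line: GI50 is the molar concentration giving half growth inhibition; TGI is total growth inhibition (cytostatic); LC50 is the molar concentration killing 50% of the initial cells (cytotoxic).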

[17] = tested on: SNB-19; experiment: Anticancer activity against Homo sapiens (human) SNB19 cells assessed as cell growth at 10 uM by SRB assay; details: read-out: Activity; in short: as §3
[18] = tested on: ACHN; experiment: Anticancer activity against Homo sapiens (human) ACHN cells assessed as cell growth at 10 uM by SRB assay; details: read-out: Activity; in short: as §2
[19] = tested on: SN12C; experiment: Anticancer activity against Homo sapiens (human) SN12C cells assessed as cell growth at 10 uM by SRB assay; details: read-out: Activity; in short: as §3
[20] = tested on: SF-268; experiment: Anticancer activity against Homo sapiens (human) SF268 cells by SRB assay; in short: as §5
[21] = tested on: NCI-H23; experiment: Anticancer activity against Homo sapiens (human) NCI-H23 cells assessed as cell growth at 10 uM by SRB assay; details: read-out: Activity; in short: as §3
[22] = tested on: MCF7; experiment: Anticancer activity against Homo sapiens (human) MCF7 cells assessed as cell growth at 10 uM by SRB assay; details: read-out: Activity; in short: as §2
[23] = tested on: HOP-92; experiment: Anticancer activity against Homo sapiens (human) HOP92 cells assessed as cell growth at 10 uM by SRB assay; details: read-out: Activity; in short: as §2
[24] = tested on: K562; experiment: Anticancer activity against Homo sapiens (human) K562 cells by SRB assay; in short: as §1
[25] = tested on: NCI-H460; experiment: Anticancer activity against Homo sapiens (human) NCI-H460 cells assessed as cell growth at 10 uM by SRB assay; details: read-out: Activity; in short: as §3
[26] = tested on: NCI-H460; experiment: Anticancer activity against Homo sapiens (human) NCI-H460 cells by SRB assay; in short: as §5
[27] = tested on: UACC-62; experiment: Anticancer activity against Homo sapiens (human) UACC62 cells by SRB assay; in short: as §4
[28] = tested on: UO-31; experiment: Anticancer activity against Homo sapiens (human) UO31 cells by SRB assay; in short: as §4
[29] = tested on: SNB-75; experiment: Anticancer activity against Homo sapiens (human) SNB75 cells assessed as cell growth at 10 uM by SRB assay; details: read-out: Activity; in short: as §3
[30] = tested on: MDA-MB-435; experiment: Anticancer activity against Homo sapiens (human) MDA-MB-435 cells assessed as cell growth at 10 uM by SRB assay; details: read-out: Activity; in short: as §3
[31] = tested on: SF-539; experiment: Anticancer activity against Homo sapiens (human) SF539 cells assessed as cell growth at 10 uM by SRB assay; details: read-out: Activity; in short: as §3
[32] = tested on: EKVX; experiment: Anticancer activity against Homo sapiens (human) EKVX cells by SRB assay; in short: as §1
[33] = tested on: OVCAR-5; experiment: Anticancer activity against Homo sapiens (human) OVCAR5 cells by SRB assay; details: read-out: pTGI (converted); in short: as §5
[34] = tested on: A549; experiment: Anticancer activity against Homo sapiens (human) A549/ATCC cells assessed as cell growth at 10 uM by SRB assay; details: read-out: Activity; in short: as §2
[35] = tested on: NCI/ADR-RES; experiment: Anticancer activity against Homo sapiens (human) NCI/ADR-RES cells by SRB assay; in short: as §5
[36] = tested on: SK-MEL-5; experiment: Anticancer activity against Homo sapiens (human) SK-MEL-5 cells assessed as cell growth at 10 uM by SRB assay; details: read-out: Activity; in short: as §3
[37] = tested on: T47D; experiment: Anticancer activity against Homo sapiens (human) T47D cells assessed as cell growth at 10 uM by SRB assay; details: read-out: Activity
In short: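 NCI 60-cell human tumour panel (leukemia, melanoma, lung, colon, CNS, breast, ovarian, prostate, renal lines) given a single 10−5 M dose. Growth is expressed as percent growth of treated cells relative to untreated controls, with cell growth/viability estimated by sulforhodamine B protein staining.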

Structure (SMILES): O=c1sc2c(Cl)nc(-c3ccccc3)nc2n1-c1ccccc1
- GI50 [1]: 14.8 µM
- TGI ([1]; read-out: pTGI (converted)): 79.4 µM
- growth at 10 µM [2]: 12%
- growth at 10 µM [3]: -4%
- growth at 10 µM [4]: 11%
- growth at 10 µM [5]: 81%
- growth at 10 µM [6]: -45%
- GI50 [7]: 3.8 µM
- TGI ([7]; read-out: pTGI (converted)): 35.5 µM
- growth at 10 µM [8]: 16%
- growth at 10 µM [9]: 54%
- GI50 [10]: 2.09 µM
- CC50 ([10]; read-out: pLC50 (the source's name) (converted)): 9.55 µM
- TGI ([10]; read-out: pTGI (converted)): 4.47 µM
- GI50 [11]: 1.78 µM
- LC50 [11]: 18.2 µM
- TGI ([11]; read-out: pTGI (converted)): 4.79 µM
- growth at 10 µM [12]: 41%
- growth at 10 µM [13]: -44%
- growth at 10 µM [14]: -65%
- GI50 [15]: 3.72 µM
- TGI ([15]; read-out: pTGI (converted)): 18.6 µM
- GI50 [16]: 4.9 µM
- TGI ([16]; read-out: pTGI (converted)): 45.7 µM
- growth at 10 µM [17]: 70%
- growth at 10 µM [18]: 42%
- growth at 10 µM [19]: 43%
- GI50 [20]: 10.5 µM
- TGI ([20]; read-out: pTGI (converted)): 38 µM
- growth at 10 µM [21]: 20%
- growth at 10 µM [22]: 77%
- growth at 10 µM [23]: 24%
- GI50 [24]: 4.07 µM
- growth at 10 µM [25]: 78%
- GI50 [26]: 25.1 µM
- GI50 [27]: 20 µM
- GI50 [28]: 1.32 µM
- TGI ([28]; read-out: pTGI (converted)): 2.88 µM
- growth at 10 µM [29]: 12%
- growth at 10 µM [30]: 26%
- growth at 10 µM [31]: 52%
- GI50 [32]: 25.7 µM
- TGI [33]: 45.7 µM
- growth at 10 µM [34]: 87%
- GI50 [35]: 21.4 µM
- growth at 10 µM [36]: 60%
- growth at 10 µM [37]: 57%
